The EC50 is the midpoint of the concentration-response curve. As a reminder, the ED50 is the dose that gives a 50% effect, or the effect in half of the subjects. The LD50 is the dose expected to kill half of the subjects tested. The low end stands for greater toxicity, the high end for lower toxicity.

Active and inactive are the calls of the source. Where only a bound is given, the exact number is not on record here.

The values below come from ChEMBL document CHEMBL4376835, “Discovery of Nonpungent Transient Receptor Potential Vanilloid 1 (TRPV1) Agonist as Strong Topical Analgesic” (J Med Chem, 2020).

Series [1] concerns the target Transient receptor potential cation channel subfamily V member 1 (Rattus norvegicus, UniProt O35433). Briefly: Agonist activity at rat TRPV1 expressed in CHO cells assessed as increase in 45Ca2+ uptake incubated for 5 mins by liquid scintillation counting method. It counts as cell-based. Summed up:
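Human or rat TRPV1 heterologously expressed in CHO cells; agonism read as 45Ca2+ uptake, run as previously described. Values are the mean of at least three experiments.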

In series [2] the target is Transient receptor potential cation channel subfamily V member 1 (Rattus norvegicus) (UniProt O35433). The series is described as follows: Potency index, ratio of Ki of capsaicin to Ki for displacement of [3H]RTX from rat TRPV1 expressed in CHO cells incubated for 60 mins by scintillation counting method. It is filed as cell-based. On the technique in general: Loss of bound radioactivity is the signal in a displacement assay; it reports binding, not function.
Chain of Transient receptor potential cation channel subfamily V member 1 (Rattus norvegicus) (O35433 whole entry): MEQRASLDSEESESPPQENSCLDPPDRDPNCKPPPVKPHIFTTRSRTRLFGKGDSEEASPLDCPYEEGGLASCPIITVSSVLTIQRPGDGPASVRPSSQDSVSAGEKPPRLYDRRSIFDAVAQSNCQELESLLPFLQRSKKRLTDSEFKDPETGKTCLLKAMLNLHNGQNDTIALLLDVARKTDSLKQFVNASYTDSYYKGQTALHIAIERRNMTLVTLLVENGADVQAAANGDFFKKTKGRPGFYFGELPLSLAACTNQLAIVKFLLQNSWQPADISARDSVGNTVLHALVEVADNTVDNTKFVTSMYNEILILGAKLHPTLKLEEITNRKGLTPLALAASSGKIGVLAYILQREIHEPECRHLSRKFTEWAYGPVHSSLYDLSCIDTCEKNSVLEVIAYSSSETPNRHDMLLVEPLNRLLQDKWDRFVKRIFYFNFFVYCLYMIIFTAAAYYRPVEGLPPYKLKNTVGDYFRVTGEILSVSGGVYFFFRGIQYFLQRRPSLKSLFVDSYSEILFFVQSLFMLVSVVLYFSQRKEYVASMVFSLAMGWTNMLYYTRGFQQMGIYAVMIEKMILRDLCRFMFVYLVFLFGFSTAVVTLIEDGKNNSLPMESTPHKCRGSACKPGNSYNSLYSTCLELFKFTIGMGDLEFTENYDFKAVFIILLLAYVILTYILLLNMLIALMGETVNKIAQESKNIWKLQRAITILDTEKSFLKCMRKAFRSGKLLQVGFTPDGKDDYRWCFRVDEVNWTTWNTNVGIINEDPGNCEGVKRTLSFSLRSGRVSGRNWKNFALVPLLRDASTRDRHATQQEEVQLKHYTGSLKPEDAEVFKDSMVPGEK

In series [3] the target is Transient receptor potential cation channel subfamily V member 1 (Homo sapiens, UniProt Q8NER1). Briefly: Potency index, ratio of EC50 of zu-capsaicin to EC50 of compound for agonist activity at human TRPV1 expressed in CHO cells assessed as increase in 45Ca2+ uptake incubated for 5 mins by liquid scintillation counting method. It is filed as cell-based.
Chain of Transient receptor potential cation channel subfamily V member 1 (Homo sapiens, UniProt Q8NER1) (Q8NER1 whole entry): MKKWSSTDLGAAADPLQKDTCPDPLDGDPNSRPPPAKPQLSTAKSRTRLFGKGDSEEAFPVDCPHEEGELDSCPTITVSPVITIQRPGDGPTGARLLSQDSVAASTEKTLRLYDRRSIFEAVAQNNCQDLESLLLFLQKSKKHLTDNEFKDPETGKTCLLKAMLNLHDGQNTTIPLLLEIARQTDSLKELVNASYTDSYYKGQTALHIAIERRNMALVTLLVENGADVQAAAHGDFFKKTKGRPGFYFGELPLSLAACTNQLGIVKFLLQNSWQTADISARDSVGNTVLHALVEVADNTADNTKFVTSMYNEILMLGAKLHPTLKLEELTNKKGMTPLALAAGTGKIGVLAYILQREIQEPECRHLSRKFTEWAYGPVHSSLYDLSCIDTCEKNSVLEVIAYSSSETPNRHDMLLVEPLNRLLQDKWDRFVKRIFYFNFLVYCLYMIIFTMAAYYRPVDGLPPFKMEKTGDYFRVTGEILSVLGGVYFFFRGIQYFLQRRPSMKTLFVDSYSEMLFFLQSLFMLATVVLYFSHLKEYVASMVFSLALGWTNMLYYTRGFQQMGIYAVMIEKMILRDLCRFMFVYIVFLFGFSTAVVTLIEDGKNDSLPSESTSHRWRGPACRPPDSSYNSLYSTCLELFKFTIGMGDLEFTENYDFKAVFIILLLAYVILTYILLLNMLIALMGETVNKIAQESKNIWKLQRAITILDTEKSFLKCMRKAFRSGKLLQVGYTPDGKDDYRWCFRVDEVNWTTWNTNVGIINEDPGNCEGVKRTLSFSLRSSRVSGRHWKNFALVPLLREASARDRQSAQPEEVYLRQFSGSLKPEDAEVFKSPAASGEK
The target of series [4] is Transient receptor potential cation channel subfamily A member 1 (Homo sapiens) (UniProt O75762). The series is described as follows: Agonist activity at human TRPA1 expressed in HEK293 cells assessed as increase in calcium influx at 0.3 to 30 uM incubated for 1 min by Fluo-4-AM dye based FLIPR assay. It counts as cell-based. Summed up: (§1)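 Cells individually transfected with a single TRP channel (TRPV1, hTRPA1, mTRPA1, mTRPV3 or mTRPM8). Intracellular calcium influx recorded by FLIPR after the test compound was applied. Each cell type was also challenged with an agonist suited to its own TRP channel.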
Chain of Transient receptor potential cation channel subfamily A member 1 (Homo sapiens) (O75762 whole entry): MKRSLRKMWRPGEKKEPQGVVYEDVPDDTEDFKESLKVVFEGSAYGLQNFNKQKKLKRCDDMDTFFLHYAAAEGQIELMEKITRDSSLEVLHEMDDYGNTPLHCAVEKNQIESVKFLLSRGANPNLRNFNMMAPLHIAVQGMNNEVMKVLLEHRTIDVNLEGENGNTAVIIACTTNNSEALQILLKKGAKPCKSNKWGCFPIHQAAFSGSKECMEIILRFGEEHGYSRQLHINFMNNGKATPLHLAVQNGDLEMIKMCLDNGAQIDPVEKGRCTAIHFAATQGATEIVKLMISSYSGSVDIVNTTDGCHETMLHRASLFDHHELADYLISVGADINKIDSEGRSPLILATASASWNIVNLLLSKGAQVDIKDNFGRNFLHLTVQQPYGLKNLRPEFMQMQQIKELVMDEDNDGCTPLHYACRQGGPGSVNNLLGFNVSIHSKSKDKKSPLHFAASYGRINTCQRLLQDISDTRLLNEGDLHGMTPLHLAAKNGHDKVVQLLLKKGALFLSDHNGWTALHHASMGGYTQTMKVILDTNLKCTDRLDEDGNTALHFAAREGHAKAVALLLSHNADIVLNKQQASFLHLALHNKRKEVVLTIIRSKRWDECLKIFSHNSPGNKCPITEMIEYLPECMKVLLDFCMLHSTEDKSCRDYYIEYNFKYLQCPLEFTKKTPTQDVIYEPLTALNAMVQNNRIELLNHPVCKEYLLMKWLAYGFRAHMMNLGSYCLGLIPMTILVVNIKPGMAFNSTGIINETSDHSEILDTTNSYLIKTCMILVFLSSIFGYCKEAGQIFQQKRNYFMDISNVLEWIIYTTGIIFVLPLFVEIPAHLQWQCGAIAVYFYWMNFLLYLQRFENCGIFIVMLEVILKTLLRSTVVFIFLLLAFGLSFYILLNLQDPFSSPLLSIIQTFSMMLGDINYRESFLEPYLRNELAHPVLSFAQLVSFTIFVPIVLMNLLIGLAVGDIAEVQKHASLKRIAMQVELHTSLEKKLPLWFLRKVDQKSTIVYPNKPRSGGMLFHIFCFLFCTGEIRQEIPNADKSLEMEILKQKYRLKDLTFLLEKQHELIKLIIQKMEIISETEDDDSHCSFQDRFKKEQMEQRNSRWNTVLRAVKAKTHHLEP

Series [5] addresses Transient receptor potential cation channel subfamily A member 1 (Mus musculus) (UniProt Q8BLA8). The series is described as follows: Agonist activity at mouse TRPA1 expressed in HEK293 cells assessed as increase in calcium influx at 0.3 to 30 uM incubated for 1 min by Fluo-4-AM dye based FLIPR assay. It is filed as cell-based. Summed up: as §1
Series [6] deals with T1, Transient receptor potential cation channel subfamily V member 3 (Mus musculus) (UniProt Q8K424).
T1 sequence (whole entry): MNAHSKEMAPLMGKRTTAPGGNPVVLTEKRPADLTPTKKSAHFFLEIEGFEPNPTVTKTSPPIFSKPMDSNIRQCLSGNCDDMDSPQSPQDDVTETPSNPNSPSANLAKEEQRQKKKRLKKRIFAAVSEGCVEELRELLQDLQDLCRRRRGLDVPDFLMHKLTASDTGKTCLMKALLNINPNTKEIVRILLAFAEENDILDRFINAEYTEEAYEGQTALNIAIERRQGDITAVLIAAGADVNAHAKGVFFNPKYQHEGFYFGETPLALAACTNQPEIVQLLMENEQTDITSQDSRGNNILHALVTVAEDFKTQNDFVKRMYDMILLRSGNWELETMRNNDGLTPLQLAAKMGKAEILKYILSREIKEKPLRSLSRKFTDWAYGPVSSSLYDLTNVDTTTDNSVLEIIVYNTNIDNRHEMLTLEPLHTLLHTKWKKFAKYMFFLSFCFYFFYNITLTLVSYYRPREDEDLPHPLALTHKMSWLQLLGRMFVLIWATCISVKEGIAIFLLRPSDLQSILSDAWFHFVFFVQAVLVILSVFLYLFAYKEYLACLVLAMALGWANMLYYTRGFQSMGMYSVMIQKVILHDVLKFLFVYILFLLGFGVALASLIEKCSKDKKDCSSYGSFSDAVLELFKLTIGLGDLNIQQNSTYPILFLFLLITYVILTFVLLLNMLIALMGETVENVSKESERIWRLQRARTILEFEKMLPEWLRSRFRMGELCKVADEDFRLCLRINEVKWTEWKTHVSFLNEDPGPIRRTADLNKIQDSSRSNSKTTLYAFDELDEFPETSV
The series is described as follows: Agonist activity at mouse TRPV3 expressed in HEK293 cells assessed as increase in calcium influx at 0.3 to 30 uM incubated for 1 min by Fluo-4-AM dye based FLIPR assay. It counts as cell-based. Summed up:
as §1

The subject of series [7] is Mus musculus. Briefly: Induction of hypothermia in ip dosed ICR mouse assessed as decrease in body temperature measured for 7 hrs. It counts as functional, organism-based.
The test system of series [8] is Mus musculus. The series is described as follows: Analgesic activity in ip dosed formalin-induced nociception ICR mouse model assessed as reduction in pain behaviour by measuring less licking of formalin injected hind paw pretreated with compound 30 mins prior to formalin induction measured during first phase (0-5 mins after formalin injection) by formalin test. It is filed as functional. Summed up: (§2)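 Mice were dosed i.p. with 0.1–10 mg/kg, with vehicle and gabapentin (50, 100 mg/kg i.p.) arms. 2% formalin was injected into the dorsal hindpaw, and paw-licking time was recorded for the first phase (5 min) and the second phase (20–30 min). ED50 was taken from the dose–response. Mean±SEM, n=8.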

For series [9], the system named is Mus musculus. The series is described as follows: Analgesic activity against formalin-induced nociception ICR mouse model assessed as reduction in pain behaviour by measuring less licking of formalin injected hind paw at 1 mg/kg, ip pretreated with compound 30 mins prior to formalin induction measured during second phase (20-30 mins after formalin injection) by formalin test. It is filed as functional. Summed up: as §2

The subject of series [10] is Rattus norvegicus. Briefly: Analgesic activity against L5/L6 spinal nerve ligation-induced neuropathic pain Sprague-Dawley rat model assessed as decrease in neuropathic pain by measuring increase in paw withdrawal threshold in response to von frey filament at 5 to 10 mg/kg, ip compound administered at day 14 after ligation and measured up to 1.5 hrs after drug dosing by up and down method relative to control. It counts as functional. Summed up: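 Rat spinal nerve ligation model of neuropathic pain. Compound was given i.p. at 1, 2, 5 or 10 mg/kg; a gabapentin 65 mg/kg i.p. arm and a saline i.p. arm were run alongside. Von Frey withdrawal thresholds were taken pre-surgery and on days 1, 7 and 14, then at 0.5, 1 and 1.5 h post-dose. Mean±SEM, n=7-8.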

Series [11] is described as follows: Systemic drug absorption in porcine skin assessed as drug accumulation in acceptor Franz cell applied topically as carbopol-gel with 1% formulation measured for 8 hrs by Franz diffusion cell based in vitro transdermal delivery test. It counts as ADME, tissue-based, Sus scrofa, Zone of skin. The settings on record: pig.
Series [12] is described as follows: Toxicity in ip dosed ICR mouse administered as single dose. It is filed as organism-based. The note with it: in vivo.
The nature of series [13]: Toxicity in po dosed ICR mouse administered as single dose. The settings on record: in vivo. It counts as organism-based.
Series [14] in a line: Genotoxicity in CHL/IU cells by chromosomal aberration assay. It counts as toxicity, cell-based, Cricetulus griseus. The note with it: chinese hamster.
Series [15] has as its target Transient receptor potential cation channel subfamily V member 1 (Rattus norvegicus) (UniProt O35433). The series is described as follows: Agonist activity at rat TRPV1 expressed in HEK293 cells assessed as increase in calcium influx at 0.3 to 30 uM incubated for 1 min by Fluo-4-AM dye based FLIPR assay. It is filed as cell-based. Summed up: as §1
A short description of series [16]: Genotoxicity in Salmonella typhimurium TA1537 incubated for 48 hrs by Ames test. The note with it: salmonella enterica subsp. enterica serovar typhimurium. It counts as toxicity. A general note: The Ames test detects mutagens through reverse mutation in bacteria.
The nature of series [17]: Genotoxicity in Salmonella typhimurium TA97 incubated for 48 hrs in presence of rat S9 by Ames test. It is filed as toxicity, subcellular. The note with it: salmonella enterica subsp. enterica serovar typhimurium, s9, 48 h.
The nature of series [18]: Genotoxicity in Salmonella typhimurium TA102 incubated for 48 hrs in presence of rat S9 by Ames test. It is filed as toxicity, subcellular. The settings on record: salmonella enterica subsp. enterica serovar typhimurium, s9, 48 h.
Series [19] in a line: Genotoxicity in Salmonella typhimurium TA1535 incubated for 48 hrs in presence of rat S9 by Ames test. It is filed as toxicity, subcellular. The note with it: salmonella enterica subsp. enterica serovar typhimurium, s9, 48 h.
Series [20] in a line: Genotoxicity in Salmonella typhimurium TA1537 incubated for 48 hrs in presence of rat S9 by Ames test. It counts as toxicity, subcellular. The note with it: salmonella enterica subsp. enterica serovar typhimurium, s9, 48 h.
Series [21] in a line: Genotoxicity in Salmonella typhimurium TA1538 incubated for 48 hrs in presence of rat S9 by Ames test. It is filed as toxicity, subcellular. The settings on record: salmonella enterica subsp. enterica serovar typhimurium, s9, 48 h.

Chain of Transient receptor potential cation channel subfamily V member 1 (Rattus norvegicus, UniProt O35433) (O35433 whole entry): as the sequence (O35433 whole entry) above
Chain of Transient receptor potential cation channel subfamily A member 1 (Mus musculus) (Q8BLA8 whole entry): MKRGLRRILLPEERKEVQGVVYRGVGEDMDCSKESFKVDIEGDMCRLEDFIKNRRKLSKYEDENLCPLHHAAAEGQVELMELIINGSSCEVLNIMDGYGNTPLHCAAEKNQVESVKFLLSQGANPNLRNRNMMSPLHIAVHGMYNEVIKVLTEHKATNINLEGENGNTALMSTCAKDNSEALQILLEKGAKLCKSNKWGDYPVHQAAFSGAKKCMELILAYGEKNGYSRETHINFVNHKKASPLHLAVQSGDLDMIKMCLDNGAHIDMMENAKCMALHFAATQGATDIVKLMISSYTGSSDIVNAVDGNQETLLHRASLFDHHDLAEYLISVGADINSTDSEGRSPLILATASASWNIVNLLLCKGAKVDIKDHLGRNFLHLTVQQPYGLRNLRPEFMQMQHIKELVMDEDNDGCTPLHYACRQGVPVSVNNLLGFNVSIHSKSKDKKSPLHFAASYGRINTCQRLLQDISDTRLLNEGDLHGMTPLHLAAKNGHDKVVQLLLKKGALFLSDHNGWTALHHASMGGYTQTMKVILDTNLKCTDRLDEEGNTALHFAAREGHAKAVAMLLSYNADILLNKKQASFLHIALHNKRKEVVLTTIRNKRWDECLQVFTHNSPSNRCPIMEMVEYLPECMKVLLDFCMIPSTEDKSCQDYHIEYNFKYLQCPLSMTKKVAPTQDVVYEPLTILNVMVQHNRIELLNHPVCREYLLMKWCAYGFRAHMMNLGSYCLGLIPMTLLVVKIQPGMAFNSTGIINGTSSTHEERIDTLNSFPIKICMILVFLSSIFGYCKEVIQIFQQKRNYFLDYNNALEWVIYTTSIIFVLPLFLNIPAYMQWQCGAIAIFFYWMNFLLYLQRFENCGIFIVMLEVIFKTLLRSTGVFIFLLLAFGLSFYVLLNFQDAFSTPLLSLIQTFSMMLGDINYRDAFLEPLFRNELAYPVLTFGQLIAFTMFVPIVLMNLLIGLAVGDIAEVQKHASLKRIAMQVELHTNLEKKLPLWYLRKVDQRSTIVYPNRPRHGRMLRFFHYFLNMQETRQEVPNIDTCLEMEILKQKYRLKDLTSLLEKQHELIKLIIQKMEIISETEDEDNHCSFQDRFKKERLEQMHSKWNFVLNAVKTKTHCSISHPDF

As to `CC(C)(C)c1nc(-c2cccc(Cl)c2)c(CNC(=O)Nc2ccc(CO)c(F)c2)s1`, the EC50 in series [1] came out at 93 nM. Further, the Ratio Ki in series [2] stood at 80. Moreover, the Ratio EC50 in [3] was 5. Moreover, the outcome in series [4], in series [5] and in [6] was inactive. The Activity entry in series [7] is “Dose-dependent effect”; in [8] it was “Dose-dependent effect”; in series [14], “Non-Toxic”; in series [16], “Non-Toxic”; in [17], “Non-Toxic”; in [18], “Non-Toxic”. The Activity result in series [19], in series [20] and in series [21] was “Non-Toxic” throughout. For the same molecule, the ED50 in series [8] came out at 0.79 mg/kg. Besides, the MPE in [9] and in series [10] was 100% throughout. Besides, the Drug absorption result in [11] is given as “Not Active”. Besides, the values for the LD50 in series [12] and in series [13] were above 200 mg/kg and above 2000 mg/kg, respectively. Moreover, the outcome in series [15] was Active.
